Test results from ChEMBL document CHEMBL1128385, “Three-dimensional quantitative structure-activity relationships of somatostatin analogues. 1. Comparative molecular field analysis of growth hormone release-inhibiting potencies” (J Med Chem, 1995).
Where a SMILES comes first, the peptide text is derived from it. Bridges are numbered along the chain shown (N, C = ends). [ ]: non-standard residue; d: D form. Phe(4-NO2) = N[C@@H](Cc1ccc([N+](=O)[O-])cc1)C(=O)O; Phe(4-Cl) = N[C@@H](Cc1ccc(Cl)cc1)C(=O)O; dPhe(4-Cl) = N[C@H](Cc1ccc(Cl)cc1)C(=O)O; 2Nal = N[C@@H](Cc1ccc2ccccc2c1)C(=O)O; d2Nal = N[C@H](Cc1ccc2ccccc2c1)C(=O)O; Abu = CC[C@H](N)C(=O)O

Organism: Rattus norvegicus
Assay: In vitro GH release inhibiting potency on anterior pitutaries from adult male rats, relative to somatostatin
Assay type: functional
Method in brief: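 Rat anterior pituitary cells (adult males, 200-250 g), trypsin/DNase dispersed, plated 2 × 10^5 cells/well, cultured 96 h at 37 °C in serum-supplemented DMEM. After washing, cells were pulsed 3 h at 37 °C with 1 nM GRF(1-29)NH2 ± graded analogue doses in medium 199/1% BSA, quadruplicate wells. Medium GH was measured by double-antibody RIA. Potency relative to somatostatin (=1.0) came from four-point assay (mean of ≥3 experiments) or IC50 comparison.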

Structure (SMILES): CC(C)[C@@H]1NC(=O)[C@H](CCCCN)NC(=O)[C@@H](Cc2c[nH]c3ccccc23)NC(=O)[C@H](Cc2c[nH]c3ccccc23)NC(=O)[C@H](NC(=O)[C@H](N)Cc2ccccc2)CSSC[C@@H](C(=O)N[C@@H](Cc2ccc3ccccc3c2)C(N)=O)NC1=O
- GHI: 0.2

Structure (SMILES): CC(C)[C@@H]1NC(=O)[C@H](CCCCN)NC(=O)[C@@H](Cc2c[nH]c3ccccc23)NC(=O)[C@H](Cc2ccc(O)cc2)NC(=O)[C@@H](NC(=O)[C@H](N)Cc2ccc3ccccc3c2)CSSC[C@@H](C(=O)N[C@H](C(=O)O)[C@@H](C)O)NC1=O
- GHI: 1.07

Structure (SMILES): CC(C)[C@@H]1NC(=O)[C@H](CCCCN)NC(=O)[C@@H](Cc2c[nH]c3ccccc23)NC(=O)[C@H](Cc2ccc(O)cc2)NC(=O)[C@@H](NC(=O)[C@H](N)Cc2ccc3ccccc3c2)CSSC[C@@H](C(=O)N[C@H](C(N)=O)[C@@H](C)O)NC1=O
- GHI: 0.83

Structure (SMILES): CC(C)[C@@H]1NC(=O)[C@H](CCCCN)NC(=O)[C@@H](Cc2c[nH]c3ccccc23)NC(=O)[C@H](Cc2ccc(O)cc2)NC(=O)[C@H](NC(=O)[C@H](N)C(c2ccccc2)c2ccccc2)CSSC[C@@H](C(=O)N[C@@H](Cc2ccc3ccccc3c2)C(N)=O)NC1=O
- GHI: 0.91

Structure (SMILES): CC(C)[C@@H]1NC(=O)[C@H](CCCCN)NC(=O)[C@@H](Cc2c[nH]c3ccccc23)NC(=O)[C@H](Cc2ccc(O)cc2)NC(=O)[C@H](NC(=O)[C@H](N)Cc2ccc3ccccc3c2)CSSC[C@@H](C(=O)N[C@@H](Cc2ccc3ccccc3c2)C(=O)O)NC1=O
- GHI: 1.12

Structure (SMILES): CC(C)[C@@H]1NC(=O)[C@H](CCCCN)NC(=O)[C@@H](Cc2c[nH]c3ccccc23)NC(=O)[C@H](Cc2ccc(O)cc2)NC(=O)[C@H](NC(=O)[C@H](N)Cc2ccccc2)CSSC[C@@H](C(=O)N[C@@H](Cc2ccc3ccccc3c2)C(=O)O)NC1=O
- GHI: 0.06

Structure (SMILES): CC(C)[C@@H]1NC(=O)[C@H](CCCN)NC(=O)[C@@H](Cc2c[nH]c3ccccc23)NC(=O)[C@H](Cc2ccc(O)cc2)NC(=O)[C@H](NC(=O)[C@H](N)Cc2ccc3ccccc3c2)CSSC[C@@H](C(=O)N[C@@H](Cc2ccc3ccccc3c2)C(N)=O)NC1=O
- GHI: 4.17

Structure (SMILES): CC(C)[C@H](NC(=O)[C@H](CCCCN)NC(=O)[C@@H](Cc1c[nH]c2ccccc12)NC(=O)[C@H](Cc1ccc(O)cc1)NC(=O)[C@H](C)NC(=O)[C@H](N)Cc1ccc(Cl)cc1)C(=O)N[C@@H](C)C(=O)N[C@H](Cc1ccccc1)C(N)=O
- GHI: 417

Structure (SMILES): CC(C)[C@H](NC(=O)[C@H](CCCCN)NC(=O)[C@@H](Cc1c[nH]c2ccccc12)NC(=O)[C@H](Cc1ccc(O)cc1)NC(=O)[C@H](Cc1ccc(Cl)cc1)NC(=O)[C@H](N)Cc1ccccc1)C(=O)N[C@@H](Cc1ccccc1)C(=O)N[C@H](C)C(N)=O
- GHI: 4000

Structure (SMILES): CN[C@H](C)C(=O)N[C@@H](Cc1ccc(O)cc1)C(=O)N[C@H](Cc1c[nH]c2ccccc12)C(=O)N[C@@H](CCCCN)C(=O)N[C@H](C(=O)N[C@@H](Cc1ccccc1)C(N)=O)C(C)C
- GHI: 20000

Structure (SMILES): C[C@@H](O)[C@@H]1NC(=O)[C@H](CCCCN)NC(=O)[C@@H](Cc2c[nH]c3ccccc23)NC(=O)[C@H](Cc2ccc(O)cc2)NC(=O)[C@@H](NC(=O)[C@H](N)Cc2ccccc2)CSSC[C@@H](C(=O)N[C@@H](Cc2ccc3ccccc3c2)C(N)=O)NC1=O
- GHI: 0.05

Structure (SMILES): C[C@@H](O)[C@@H]1NC(=O)[C@H](CCCCN)NC(=O)[C@@H](Cc2c[nH]c3ccccc23)NC(=O)[C@H](Cc2ccccc2)NC(=O)[C@@H](NC(=O)[C@H](N)Cc2ccccc2)CSSC[C@@H](C(=O)N[C@@H](Cc2ccc3ccccc3c2)C(N)=O)NC1=O
- GHI: 0.22

Structure (SMILES): C[C@@H](O)[C@H](NC(=O)[C@@H]1CSSC[C@H](NC(=O)[C@H](N)Cc2ccc3ccccc3c2)C(=O)N[C@@H](Cc2ccc(O)cc2)C(=O)N[C@H](Cc2c[nH]c3ccccc23)C(=O)N[C@@H](CCCCN)C(=O)N[C@@H]([C@@H](C)O)C(=O)N1)C(N)=O
- GHI: 0.19

Structure (SMILES): C[C@@H](O)[C@H](NC(=O)[C@H](CCCCN)NC(=O)[C@@H](Cc1c[nH]c2ccccc12)NC(=O)[C@H](Cc1ccc(O)cc1)NC(=O)[C@H](Cc1ccc(Cl)cc1)NC(=O)[C@H](N)Cc1ccccc1)C(=O)N[C@@H](Cc1ccccc1)C(=O)N[C@@H](Cc1ccc2ccccc2c1)C(N)=O
- GHI: 100

Structure (SMILES): C[C@H](NC(=O)[C@H](N)Cc1ccccc1)C(=O)N[C@@H](Cc1ccc(O)cc1)C(=O)N[C@H](Cc1c[nH]c2ccccc12)C(=O)N[C@@H](CCCCN)C(=O)N[C@H](C(=O)N[C@@H](C)C(=O)N[C@@H](Cc1ccc2ccccc2c1)C(N)=O)[C@@H](C)O
- GHI: 16

Structure (SMILES): NCCCC[C@@H]1NC(=O)[C@@H](Cc2c[nH]c3ccccc23)NC(=O)[C@H](Cc2ccc(O)cc2)NC(=O)[C@@H](NC(=O)[C@H](N)Cc2ccccc2)CSSC[C@@H](C(=O)N[C@@H](Cc2ccc3ccccc3c2)C(N)=O)NC(=O)[C@H](CO)NC1=O
- GHI: 0.03

Structure (SMILES): CC(C)[C@H](NC(=O)[C@H](CCCCN)NC(=O)[C@@H](Cc1c[nH]c2ccccc12)NC(=O)[C@H](Cc1ccc(O)cc1)NC(=O)[C@H](C)NC(=O)[C@H](N)Cc1ccc2ccccc2c1)C(=O)N[C@@H](C)C(=O)N[C@H](C(N)=O)[C@@H](C)O (H-[d2Nal]AY[dW]KVAT-NH2)
- GHI: 435

Structure (SMILES): CC(C)[C@@H]1NC(=O)[C@H](CCCCN)NC(=O)[C@@H](Cc2c[nH]c3ccccc23)NC(=O)[C@H](Cc2ccc(O)cc2)NC(=O)[C@@H](NC(=O)[C@H](N)Cc2ccc3ccccc3c2)CSSC[C@@H](C(=O)N[C@@H](Cc2ccc3ccccc3c2)C(N)=O)NC1=O (H-[d2Nal]CY[dW]KVC[2Nal]-NH2; disulfide 2-7)
- GHI: 11

Structure (SMILES): C[C@@H](O)[C@H](NC(=O)[C@H](Cc1ccccc1)NC(=O)[C@@H](NC(=O)[C@H](CCCCN)NC(=O)[C@@H](Cc1c[nH]c2ccccc12)NC(=O)[C@H](Cc1ccc(O)cc1)NC(=O)[C@H](Cc1ccc(Cl)cc1)NC(=O)[C@H](N)Cc1ccc2ccccc2c1)[C@@H](C)O)C(N)=O (H-[d2Nal][Phe(4-Cl)]Y[dW]KTFT-NH2)
- GHI: 17

Structure (SMILES): C[C@H](NC(=O)[C@H](N)Cc1ccccc1)C(=O)N[C@@H](Cc1ccccc1)C(=O)N[C@H](Cc1c[nH]c2ccccc12)C(=O)N[C@@H](CCCCN)C(=O)N[C@H](C(=O)N[C@@H](C)C(=O)N[C@H](C(N)=O)[C@@H](C)O)[C@@H](C)O (H-[dF]AF[dW]KTAT-NH2)
- GHI: 2500

Structure (SMILES): CC(C)[C@H](NC(=O)[C@H](CCCCN)NC(=O)[C@@H](Cc1c[nH]c2ccccc12)NC(=O)[C@H](Cc1ccc(O)cc1)NC(=O)[C@H](C)NC(=O)[C@H](N)Cc1ccccc1)C(=O)N[C@@H](C)C(=O)N[C@@H](Cc1ccc2ccccc2c1)C(N)=O (H-[dF]AY[dW]KVA[2Nal]-NH2)
- GHI: 15

Structure (SMILES): CC(C)[C@@H]1NC(=O)[C@H](CCCCN)NC(=O)[C@@H](Cc2c[nH]c3ccccc23)NC(=O)[C@H](Cc2ccc(O)cc2)NC(=O)[C@@H](NC(=O)[C@H](N)Cc2ccccc2)CSSC[C@@H](C(=O)N[C@@H](Cc2ccc3ccccc3c2)C(N)=O)NC1=O (H-[dF]CY[dW]KVC[2Nal]-NH2; disulfide 2-7)
- GHI: 0.43

Structure (SMILES): CC[C@@H]1NC(=O)[C@H](CCCCN)NC(=O)[C@@H](Cc2c[nH]c3ccccc23)NC(=O)[C@H](Cc2ccc(O)cc2)NC(=O)[C@@H](NC(=O)[C@H](N)Cc2ccccc2)CSSC[C@@H](C(=O)N[C@@H](Cc2ccc3ccccc3c2)C(N)=O)NC1=O (H-[dF]CY[dW]K[Abu]C[2Nal]-NH2; disulfide 2-7)
- GHI: 0.03

Structure (SMILES): C[C@@H](O)[C@H](NC(=O)[C@H](Cc1ccccc1)NC(=O)[C@@H](NC(=O)[C@H](CCCCN)NC(=O)[C@@H](Cc1c[nH]c2ccccc12)NC(=O)[C@H](Cc1ccccc1)NC(=O)[C@H](Cc1ccccc1)NC(=O)[C@H](N)Cc1ccccc1)[C@@H](C)O)C(N)=O (H-[dF]FF[dW]KTFT-NH2)
- GHI: 77

Structure (SMILES): CC(C)[C@H](NC(=O)[C@H](CCCCN)NC(=O)[C@@H](Cc1c[nH]c2ccccc12)NC(=O)[C@H](Cc1ccc(O)cc1)NC(=O)[C@H](Cc1ccccc1)NC(=O)[C@H](N)Cc1ccccc1)C(=O)N[C@@H](Cc1ccccc1)C(=O)N[C@H](C(N)=O)[C@@H](C)O (H-[dF]FY[dW]KVFT-NH2)
- GHI: 111

Structure (SMILES): CC(C)[C@H](NC(=O)[C@H](CCCCN)NC(=O)[C@@H](Cc1c[nH]c2ccccc12)NC(=O)[C@H](Cc1ccc(O)cc1)NC(=O)[C@H](Cc1ccccc1)NC(=O)[C@H](N)Cc1ccccc1)C(=O)N[C@@H](Cc1ccccc1)C(=O)N[C@H](Cc1ccc2ccccc2c1)C(N)=O (H-[dF]FY[dW]KVF[d2Nal]-NH2)
- GHI: 12500

Structure (SMILES): CC(C)[C@H](NC(=O)[C@H](CCCCN)NC(=O)[C@@H](Cc1c[nH]c2ccccc12)NC(=O)[C@H](Cc1ccc(O)cc1)NC(=O)[C@H](Cc1ccccc1)NC(=O)[C@H](N)Cc1ccccc1)C(=O)N[C@@H](Cc1ccccc1)C(=O)N[C@H](Cc1ccccc1)C(N)=O (H-[dF]FY[dW]KVF[dF]-NH2)
- GHI: 11100

Structure (SMILES): C[C@@H](O)[C@H](NC(=O)[C@H](Cc1ccccc1)NC(=O)[C@@H](NC(=O)[C@H](CCCCN)NC(=O)[C@@H](Cc1c[nH]c2ccccc12)NC(=O)[C@H](Cc1ccc(O)cc1)NC(=O)[C@H](Cc1ccc(Cl)cc1)NC(=O)[C@H](N)Cc1ccccc1)[C@@H](C)O)C(N)=O (H-[dF][Phe(4-Cl)]Y[dW]KTFT-NH2)
- GHI: 3.4

Structure (SMILES): CC(C)[C@H](NC(=O)[C@H](CCCCN)NC(=O)[C@@H](Cc1c[nH]c2ccccc12)NC(=O)[C@H](Cc1ccc(O)cc1)NC(=O)[C@H](Cc1ccc(Cl)cc1)NC(=O)[C@H](N)Cc1ccccc1)C(=O)N[C@@H](Cc1ccccc1)C(=O)N[C@H](C(N)=O)[C@@H](C)O (H-[dF][Phe(4-Cl)]Y[dW]KVFT-NH2)
- GHI: 17

Structure (SMILES): CC(C)[C@H](NC(=O)[C@H](CCCCN)NC(=O)[C@@H](Cc1c[nH]c2ccccc12)NC(=O)[C@H](Cc1ccc(O)cc1)NC(=O)[C@H](Cc1ccc([N+](=O)[O-])cc1)NC(=O)[C@H](N)Cc1ccccc1)C(=O)N[C@@H](Cc1ccccc1)C(=O)N[C@H](C(N)=O)[C@@H](C)O (H-[dF][Phe(4-NO2)]Y[dW]KVFT-NH2)
- GHI: 159

Structure (SMILES): CC(C)[C@H](NC(=O)[C@H](CCCCN)NC(=O)[C@@H](Cc1c[nH]c2ccccc12)NC(=O)[C@H](Cc1ccc(O)cc1)NC(=O)[C@H](C)NC(=O)[C@H](N)Cc1ccc(Cl)cc1)C(=O)N[C@@H](C)C(=O)N[C@@H](Cc1ccc2ccccc2c1)C(N)=O (H-[dPhe(4-Cl)]AY[dW]KVA[2Nal]-NH2)
- GHI: 45
